The record followed here is ChEMBL document CHEMBL3351255, “Synthesis of dihydroresveratrol glycosides and evaluation of their activity against melanogenesis in B16F0 melanoma cells” (Eur J Med Chem, 2014).

Data set [1] in a line: Toxicity in mouse B16F10 cells assessed as protein content at 25.5 uM incubated for 72 hrs by BCA protein assay. The data set is classed as cell-based. The essentials:
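Treatment was the same as above: B16F0 cells in DMEM with 5% FBS plus sample in ethanol, with medium and sample renewed after 72 h and cells harvested by trypsin 72 h later. Total cellular protein in the pelleted cells was measured by bicinchoninic acid (BCA) assay and expressed as % of negative control.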

The test system of a further data set is B16-F10. Kind of data set: Potency index, ratio of kojic acid to test compound for inhibition of melanogenesis in mouse B16F10 cells. In kind it is functional.
The nature of data set [2]: Toxicity in mouse B16F10 cells assessed as cell viability at 25.5 uM incubated for 72 hrs by BCA protein assay. The data set is classed as cell-based. As to conditions: read-out: Activity.
For the next data set, the system named is B16-F0. Kind of data set: Effect on melanogenesis in mouse B16F0 cells assessed as melanin content at 1 mM incubated for 72 hrs. The conditions noted are these: B16-F0, 72 h.

Each structure is given as a SMILES string.

As for `C=CC/C=C\C/C=C\CCCCCCCc1cc(O)cc(O)c1`, the Activity in data set [1] came out at 98%. For the same compound, the Ratio in the data set on B16-F10 was found to be 40. Further, the viability at 72 h, 25.5 µM in data set [2] turned out to be 102%.
As to `O=c1cc(CO)occ1O` [KOJIC ACID], the melanin content at 1000 µM in the data set on B16-F0 was determined as 79%.
